Assay outcomes deposited in PubChem by several laboratories.
This is a sample that favours compounds with a hit; in the whole collection about 3.5% have one here.
PAFAH1B3 inh = blocks human PAF acetylhydrolase 1B catalytic subunit 3. 0.28% of 340,000 active. recombinant PAFAH1B3, FP-rhodamine probe, fluorescence polarization. Q15102. inhibition, % at 3.39 µM;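 active = inhibition above the screen-wide average of all tested compounds plus 3 SD, cut at about 25% in these data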;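 note: 0% = enzyme with DMSO only and 100% = wells lacking PAFAH1B3 protein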
Target sequence (Q15102 whole entry, looked up): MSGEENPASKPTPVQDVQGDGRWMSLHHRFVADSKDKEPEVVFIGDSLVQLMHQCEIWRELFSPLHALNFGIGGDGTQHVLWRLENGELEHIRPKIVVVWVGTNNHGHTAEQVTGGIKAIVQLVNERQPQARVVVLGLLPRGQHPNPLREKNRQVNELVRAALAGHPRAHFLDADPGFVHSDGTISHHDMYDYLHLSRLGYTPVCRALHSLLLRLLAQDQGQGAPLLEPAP
Apaf1 inhib = human Apaf-1 inhibition | reconstituted apoptosome caspase-3 activity, DEVD-Rh110 fluorescence | inhibition, % at 20 µM | 0.71% of 330,000 active; active = inhibition of at least 40% at 20 µM;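 note: plate controls were DMSO wells for no effect and DEVD-CHO caspase inhibitor wells for full effect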
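Material: reconstituted apoptosome with Apaf-1, cytochrome c, caspase-9, procaspase-3, dATP / Buffer or medium: pH 7.5 Hepes buffer with CHAPS, BSA, DTT / Also added: cytochrome c with DEVD-Rh110 / Schedule: compound with Apaf-1, dATP, procaspase-3 30 min, then 50 min reaction, room temperature / Technique: rhodamine 110 fluorescence at Ex 480/Em 540 nm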
PAFAH1B2 inh = PAFAH1B2 (human) inhibition | P68402 | recombinant PAFAH1B2, FP-rhodamine activity probe, fluorescence polarization | inhibition, % at 3.39 µM | 1.2% of 340,000 active | AID 492953;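 active = inhibition above the mean of all tested compounds plus 3 SD, cut at about 24% in these data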;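 note: 0% = enzyme with DMSO and 100% = wells lacking PAFAH1B2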
pPAFAH inh = inhibitors of human plasma PAF acetylhydrolase (pPAFAH); Q13093; recombinant pPAFAH, FP-rhodamine probe fluorescence polarization; inhibition, % at 3.39 µM; 1.5% of 330,000 active;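 active = inhibition above the mean inhibition across the screen plus 3 SD, cut at about 25% in these data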;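 note: inhibitors block binding of the rhodamine activity-based probe so polarization drops; 0% = enzyme with DMSO and 100% = wells lacking pPAFAH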
Target sequence (Q13093 whole entry, looked up): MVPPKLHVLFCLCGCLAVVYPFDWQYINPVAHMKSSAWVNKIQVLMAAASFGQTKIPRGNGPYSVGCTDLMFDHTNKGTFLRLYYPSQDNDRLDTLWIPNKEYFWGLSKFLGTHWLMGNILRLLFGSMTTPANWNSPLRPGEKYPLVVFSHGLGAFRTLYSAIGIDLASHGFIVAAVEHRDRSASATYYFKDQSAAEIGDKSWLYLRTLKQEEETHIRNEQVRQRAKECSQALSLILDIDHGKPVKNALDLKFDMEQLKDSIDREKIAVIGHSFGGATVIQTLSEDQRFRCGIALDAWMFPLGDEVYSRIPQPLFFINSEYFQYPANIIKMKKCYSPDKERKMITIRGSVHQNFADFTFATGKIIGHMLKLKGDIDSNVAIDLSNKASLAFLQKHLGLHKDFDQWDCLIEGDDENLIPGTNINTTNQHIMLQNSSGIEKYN
PAFAH2 inh = inhibitors of human PAFAH2 | inhibition, % at 3.39 µM | 0.99% of 340,000 active | recombinant PAFAH2, FP-rhodamine activity probe, fluorescence polarization | Q99487;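 active = inhibition above the mean over all tested compounds plus 3 SD, cut at about 30% in these data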;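 note: inhibitors block probe labeling of enzyme so polarization drops; 0% = enzyme with DMSO and 100% = wells lacking PAFAH2 protein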
PREPL inh = inhibitors of human prolyl oligopeptidase-like enzyme PREPL. recombinant PREPL, fluorescence polarization activity-based probe. AID 2751. 0.68% of 320,000 active. inhibition, % at 5.96 µM; in the data active = inhibition above about 43%;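 note: 0% = enzyme with DMSO and 100% = wells lacking enzyme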
The depositor's hits bear a star; . = no result given.

SMILES	PAFAH1B3 inh	Apaf1 inhib	PAFAH1B2 inh	pPAFAH inh	PAFAH2 inh	PREPL inh
COc1ccc(NS(=O)(=O)c2ccc(NS(=O)(=O)c3ccc(C)cc3)cc2)nn1	11.4	-0.1	24.3*	9.8	5.8	19.3
CCN1C(=O)c2cccc3c(S(=O)(=O)Nc4ccccc4)ccc1c23	-1.6	15.5	1.9	25.4*	10.7	-10.6
Cc1nc2ccccn2c1-c1csc(Nc2cccc(O)c2)n1	6.0	.	6.3	.	8.6	.
Cc1ccc(N2CC(C(=O)N/N=C/c3c(F)cccc3Cl)CC2=O)cc1 (centres undefined)	0.6	13.6	-2.3	1.4	-2.1	-3.4
COCCn1c(C)cc(C2=NNC(=Nc3ccc(Cl)cc3Cl)SC2)c1C	4.3	4.8	2.5	10.5	1.4	13.4
CC(C)(C)n1nc2c(c1NC(=O)c1ccccc1S(=O)(=O)C(F)F)CS(=O)(=O)C2	2.7	1.4	0.6	3.0	-2.2	2.9
COc1ccc(Br)cc1CN(C)C(=O)Cc1ccc(OC)c(S(=O)(=O)N2CCOCC2)c1	-1.6	-3.2	7.2	0.5	0.4	6.6
Cc1ccc(CN2C(=O)N/C(=C\c3ccc(N4CCOCC4)cc3)C2=O)cc1	0.4	-1.6	-1.7	5.8	-6.6	70.7*
CC(C)(C)C(=O)NCC12C=CC(O1)C1C(=O)N(c3ccccc3)C(=O)C12 (centres undefined)	1.6	-1.8	1.1	3.5	5.0	9.6
COc1ccc(S(=O)(=O)N2CCN(c3ccc4nnc(-c5ccccc5)n4n3)CC2)cc1	1.0	64.9*	5.0	-9.1	1.9	-1.9
CC1CCN(S(=O)(=O)c2ccc(NC(=O)Cc3cccs3)cc2)CC1	-0.6	16.6	31.0*	13.1	2.3	20.6
CC1CCCC/C1=N\NC(=S)Nc1ccccc1 (centres undefined)	1.1	-3.6	1.7	2.5	1.9	0.8
CCOc1ccc(C2CC(c3ccccc3C)n3nc(N)nc3N2)cc1 (centres undefined)	6.0	6.5	-1.4	0.9	-1.2	42.5
CN1C(=O)C(CC(=O)Nc2ccc(F)cc2)N(CCCc2ccccc2)C1=S (centres undefined)	1.9	7.6	27.0*	1.6	1.4	3.7
CCN(C(=O)CSc1nnc(C2CC2)n1-c1ccccc1)C1CCS(=O)(=O)C1 (centres undefined)	0.0	-3.5	6.8	1.3	-1.4	-1.4
CCCN1C(=O)/C(=C/c2ccc(N3CCOCC3)cc2)NC1=S	-5.8	2.0	10.1	3.4	3.8	10.4
CCOc1ncccc1C(=O)OCC(=O)Nc1cc(C(C)(C)C)ccc1OC	3.0	10.9	6.0	28.4*	6.2	-2.5
Cc1ccc2sc(N(CCCN(C)C)C(=O)c3ccc(S(=O)(=O)N(C)Cc4ccccc4)cc3)nc2c1C	-0.5	31.8	-5.2	-8.3	-8.0	14.1
COc1ccc(N2CCN(S(=O)(=O)c3cnc[nH]3)CC2)cc1	-1.6	-6.2	-3.1	-0.3	-12.4	12.0
Cc1ccc(C(=O)OCC(=O)c2ccc(CC(=O)N3CCOCC3)s2)cc1C	2.7	-0.5	2.4	27.1*	11.2	19.1
Cc1ccc(S(=O)(=O)CCC(=O)OCC(=O)N2c3ccccc3NC(=O)C2(C)C)cc1	0.0	2.1	29.9*	7.7	7.6	-0.9
COc1ccc(S(=O)(=O)N2CCCCCC2)cc1C(=O)N(C)CCOc1ccccc1	4.7	54.8*	1.6	2.3	-1.9	14.6
OCCCNC(=S)Nc1ccc2nc(-c3ccccn3)c(-c3ccccn3)nc2c1	-3.9	1.1	5.3	6.0	-6.3	5.2
Nc1[nH]nc2ncc3cc4ccccc4nc3c12	1.3	-13.8	1.4	30.4*	0.7	39.4
CCC(=O)N1CCc2cc(S(=O)(=O)NCCC(=O)NC3CCCCCC3)ccc21	7.4	-11.5	3.8	4.0	-4.3	3.2
SMILES	PAFAH1B3 inh	Apaf1 inhib	PAFAH1B2 inh	pPAFAH inh	PAFAH2 inh	PREPL inh
CN1CCN(c2cc(N3CCN(C(=O)c4ccco4)CC3)c3c4c(onc24)-c2ccccc2C3=O)CC1	8.8	82.4*	9.1	10.8	4.8	35.1
CC1CCCN(CC(=O)Nc2ccc(S(=O)(=O)NC3CCCCC3)cc2)C1 (centres undefined)	-0.2	0.0	5.9	27.6*	-2.8	-3.9
C=CCn1c(SCC(=O)N2CCOCC2)nc(O)cc1=O	4.9	2.7	0.8	1.6	3.2	7.6
COc1ccc2[nH]c(=O)c(CNc3ccccc3C)cc2c1	1.8	2.1	4.4	6.5	7.0	22.6
COc1ccc(-c2noc(CSc3ccccc3)n2)cc1OC	7.0	14.6	24.4*	14.4	7.2	-8.1
N#Cc1ccc(OCC(=O)OCCCOC(=O)COc2ccc(C#N)cc2)cc1	4.7	7.7	18.4	31.9*	3.8	11.3
Cc1cccc(NC(=O)COC(=O)c2cccc3c2C(=O)c2ccccc2C3=O)c1C	12.9	18.3	4.3	30.6*	12.9	59.1*
CCOc1ccc(Br)cc1S(=O)(=O)Nc1ccc(C(=O)Nc2ccccc2OC)cc1	-5.9	-16.8	-1.4	28.6*	-3.9	-4.0
CCOC(=O)c1cc2c(N)c(C(=O)c3ccc(Br)cc3)sc2[nH]c1=O	12.0	18.5	32.0*	10.4	31.8*	17.3
CC(/C=N/NC(=O)CNc1n[nH]c(=O)[nH]c1=O)c1ccccc1 (centres undefined)	2.3	-21.0	19.0	2.5	-3.7	-3.5
CN1CCc2cccc3c2C1Cc1ccc(O)c(O)c1-3 (centres undefined)	14.2	49.6*	4.1	17.6	0.1	6.6
O=C(Oc1ccc2c(-c3ccccc3)cc(=O)oc2c1)C1CCCCC1	2.5	18.2	-2.2	31.5*	-6.3	33.6
COc1ccccc1OCCNC(=O)CCS(=O)(=O)c1ccccc1	-6.6	0.8	5.7	-10.6	1.3	3.5
CCOC(=O)C1CCCN(C(=O)Cc2c(C(=O)O)[nH]c3ccccc23)C1 (centres undefined)	8.2	1.6	33.8*	9.1	4.7	-7.1
O=S(=O)(Nc1ccc(S(=O)(=O)Nc2cccc3ccccc23)cc1)c1ccccc1	-0.9	8.0	29.6*	33.0*	8.1	-1.3
C#CCOCCOCCOCCNc1nc(N2CCN(C(=O)[C@H](CCCCN)n3cc([C@@H](N)CC(C)C)nn3)CC2)nc(N2CCN(C(=O)[C@H](Cc3ccc(O)cc3)n3cc([C@@H](N)CC(C)C)nn3)CC2)n1	.	10.7	.	-3.9	.	18.4
O=C(Cc1sc(Nc2ccccc2)nc1-c1ccccc1)NCc1ccccn1	10.3	-6.0	1.5	8.6	4.6	10.9
NC(=O)COC(=O)CNC(=O)c1sc2ccccc2c1Cl	6.1	-5.4	1.6	4.2	5.1	-3.7
CC[C@@H](Nc1ncnc2c1oc1ccccc12)C(=O)O	4.8	-23.0	6.0	0.1	1.0	0.4
Oc1ccc(CNc2ccccc2)c2cccnc12	26.0*	-0.4	4.3	3.6	12.4	6.0
O=C1C(=O)N(CCN2CCOCC2)C(c2ccc([N+](=O)[O-])cc2)/C1=C(/O)c1ccc2c(c1)OCO2 (centres undefined)	-4.4	-319.2	-4.3	0.5	-0.8	15.4
O=C1C2C3C=CC(CO)(O3)C2C(=O)N1c1ccc(-c2ccccc2)cc1 (centres undefined)	.	14.7	.	27.8*	.	4.2
